A word on the MIC90: it is an inhibitory concentration at the 90% level, which refers to growth in some studies and to a panel of isolates in others. By half-life is commonly meant the time in which the quantity being followed falls by half. High values mean slow loss, low ones fast loss. A word on the clearance: it is the rate of elimination divided by the concentration. By Cmax is commonly meant the highest concentration seen after dosing. In general, AUC refers to the area under the concentration-time curve, a measure of exposure. Low values mean less exposure, high ones more exposure. For orientation: bioavailability means the share of a dose that reaches the circulation, judged against a reference dose that is usually intravenous. A lower bioavailability goes with little systemic uptake. The term MIC80 denotes the lowest concentration that inhibits either 80% of growth or 80% of the strains tested, depending on the study. By kinetic solubility is commonly meant solubility judged after dilution from a stock solution rather than from solid. The IC50 is the point on the concentration scale where inhibition reaches its midpoint.

In brackets after ≈: the same amount, converted by molar mass.

Series [1] has as its system Mycobacterium tuberculosis. The experiment in a line: Antimycobacterial activity against Mycobacterium tuberculosis H37Rv ATCC 25618 after 6 days by resazurin-based assay. The class given is functional. Conditions: H37Rv ATCC 25618, 144 h. In general terms: Resazurin is reduced to fluorescent resorufin, in cell work by metabolically active cells.
A short description of series [2]: Intrinsic clearance in mouse liver microsomes at 0.5 uM preincubated with NADPH and measured up to 30 mins by LC-MS/MS analysis. The class given is ADME, microsome.
Series [3] can be described thus: Intrinsic clearance in human liver microsomes at 0.5 uM preincubated with NADPH and measured up to 30 mins by LC-MS/MS analysis. In kind it is ADME, microsome. For orientation: Microsomes from liver hold many membrane-bound enzymes, among them those of drug oxidation.
A short description of series [4]: Half life in C57BL/6 mouse at 4.5 mg/kg, iv by LC-MS/MS analysis. The class given is ADME, organism-based. Conditions: in vivo.
Series [5] can be described thus: Volume of distribution at steady state in C57BL/6 mouse at 4.5 mg/kg, iv by LC-MS/MS analysis. Conditions: in vivo, read-out: Vdss. The class given is ADME, organism-based.
The nature of series [6]: Clearance in C57BL/6 mouse at 4.5 mg/kg, iv by LC-MS/MS analysis. In kind it is ADME, organism-based. Conditions: in vivo.
A short description of series [7]: Cmax in C57BL/6 mouse at 45 mg/kg, po via gavage by LC-MS/MS analysis. In kind it is ADME, organism-based. The arrangement: dose 45 mg/kg, route oral. Conditions: in vivo.
Series [8] can be described thus: AUC in C57BL/6 mouse at 45 mg/kg, po via gavage by LC-MS/MS analysis. The class given is ADME, organism-based. Conditions: in vivo.
Series [9] can be described thus: Oral bioavailability in C57BL/6 mouse at 45 mg/kg via gavage by LC-MS/MS analysis. Conditions: in vivo. In kind it is ADME, organism-based.
Series [10] concerns Mycobacterium tuberculosis. Nature of the series: Antimycobacterial activity against Mycobacterium tuberculosis H37Rv ATCC 25618 assessed as reduction in cell viability after 7 days by bacTiter-Glo assay. The class given is functional. Conditions: H37Rv ATCC 25618, 168 h.
Series [11] in a line: Cytotoxicity against human HepG2 cells after 48 hrs by cellTiter-Glo assay. In kind it is cell-based. Conditions: read-out: TC50. (In general: In ATP-based viability assays light output follows the ATP content of the culture.)
A short description of series [12]: Half life in C57BL/6 mouse at 4 mg/kg, iv by LC-MS/MS analysis. In kind it is ADME, organism-based. Conditions: in vivo. In a few lines:
(§1)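 Female C57BL/6 mice (18−20 g), single intravenous dose in 5% DMSO/20% Encapsin. Tail-vein whole blood (25 μL) was taken from each mouse (n = 5) at 5, 15 and 30 min and 1, 2, 4 and 8 h postdose, and compound concentration was measured in peripheral whole blood.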

Series [13] is described as follows: Volume of distribution at steady state in C57BL/6 mouse at 4 mg/kg, iv by LC-MS/MS analysis. Conditions: in vivo, read-out: Vdss. The class given is ADME, organism-based. In outline: as §1
A short description of series [14]: Cmax in C57BL/6 mouse at 49.2 mg/kg, po via gavage by LC-MS/MS analysis. The arrangement: dose 49.2 mg/kg, route oral. Conditions: in vivo. In kind it is ADME, organism-based.
The subject of series [15] is Mus musculus. The experiment in a line: AUC in C57BL/6 mouse at 49.2 mg/kg, po via gavage by LC-MS/MS analysis. In kind it is ADME, organism-based. Conditions: in vivo.
The subject of series [16] is Mus musculus. The experiment in a line: Oral bioavailability in C57BL/6 mouse at 49.2 mg/kg via gavage by LC-MS/MS analysis. The class given is ADME, organism-based. Conditions: in vivo.
For series [17], the system named is Mycobacterium tuberculosis. Nature of the series: Antimycobacterial activity against Mycobacterium tuberculosis clinical isolates after 6 days by resazurin-based assay. In kind it is functional. Conditions: 144 h.
Series [18] can be described thus: physchem. Conditions: buffer, pH 7.4.
The nature of series [19]: Half life in C57BL/6 mouse at […], iv by LC-MS/MS analysis. The class given is ADME, organism-based. Conditions: in vivo.
Series [20] in a line: Volume of distribution at steady state in C57BL/6 mouse at […], iv by LC-MS/MS analysis. In kind it is ADME, organism-based. Conditions: in vivo, read-out: Vdss.
A short description of series [21]: Clearance in C57BL/6 mouse at […], iv by LC-MS/MS analysis. The class given is ADME, organism-based. Conditions: in vivo.
A short description of series [22]: Cmax in C57BL/6 mouse at 44 mg/kg, po via gavage by LC-MS/MS analysis. The class given is ADME, organism-based. The arrangement: dose 44 mg/kg, route oral. Conditions: in vivo.
Series [23] in a line: AUC in C57BL/6 mouse at 44 mg/kg, po via gavage by LC-MS/MS analysis. In kind it is ADME, organism-based. Conditions: in vivo.
Series [24] is described as follows: Oral bioavailability in C57BL/6 mouse at 44 mg/kg via gavage by LC-MS/MS analysis. In kind it is ADME, organism-based. Conditions: in vivo.
The subject of series [25] is Mycobacterium tuberculosis. The experiment in a line: Antibacterial activity against Mycobacterium tuberculosis H37Rv infected in C57BL/6 mouse assessed as efficacious dose casing 2 log reduction in colony forming units administered orally once daily for 8 days starting following day after infection and measured at 24 hrs post last dose. In kind it is functional. Conditions: po. In a few lines:
(§2)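 Female C57BL/6 mice, 8−10 weeks old, infected intratracheally with 100 000 CFU of H37Rv. Oral dosing once daily for 8 days began 1 day post-infection. Lungs were harvested 24 h after the last dose, homogenised and plated on 7H11 with 10% OADC and 0.4% charcoal for 18 days at 37 °C. Log10 CFU was fitted to a sigmoidal dose-response curve, and ED99 was defined as a 2-log CFU drop versus untreated.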

Series [26] concerns Mus musculus. The experiment in a line: Toxicity in Mycobacterium tuberculosis H37Rv infected C57BL/6 mouse assessed as drug tolerability at >50 mg/kg, po administered once daily for 8 days starting following day after infection and measured at 24 hrs post last dose. The class given is organism-based. Conditions: in vivo.
Series [27] relates to HepG2. The experiment in a line: cells. In kind it is ADME, cell-based. Conditions: Homo sapiens, HepG2, 48 h.
The test system of series [28] is Mycobacterium tuberculosis. Nature of the series: Antibacterial activity against Mycobacterium tuberculosis H37Rv infected in C57BL/6 mouse assessed as reduction in colony forming units administered orally once daily for 8 days starting following day after infection and measured at 24 hrs post last dose relative to untreated control. The class given is functional. In outline:
as §2

In series [29] the test system is HepG2. Nature of the series: Cytotoxicity against human HepG2 cells assessed as effect on mitochondrial membrane potential after 48 hrs by TMRM-staining based cell health assay. In kind it is ADME. Conditions: HepG2, 48 h.
The nature of series [30]: Cardiotoxicity in New Zealand white perfused rabbit heart left ventricular wedge assessed as prolongation of QT interval at 10 uM by electrophysiology assay. In kind it is toxicity, tissue-based, Oryctolagus cuniculus, Heart left ventricle.
Series [31] in a line: Cardiotoxicity in New Zealand white perfused rabbit heart left ventricular wedge assessed as prolongation of QRS interval time at 30 uM by electrophysiology assay relative to control. In kind it is toxicity, tissue-based, Oryctolagus cuniculus, Heart left ventricle.
The nature of series [32]: Cardiotoxicity in New Zealand white perfused rabbit heart left ventricular wedge assessed as drug concentration causing prolongation of Tp-e interval time by electrophysiology assay. In kind it is toxicity, tissue-based, Oryctolagus cuniculus, Heart left ventricle.
Series [33] in a line: Cardiotoxicity in New Zealand white perfused rabbit heart left ventricular wedge assessed as prolongation of Tp-e interval time at 10 uM by electrophysiology assay relative to control. In kind it is toxicity, tissue-based, Oryctolagus cuniculus, Heart left ventricle.
The nature of series [34]: Half life in C57BL/6 mouse at 3.6 mg/kg, iv by LC-MS/MS analysis. The class given is ADME, organism-based. Conditions: in vivo. In outline:
as §1

The nature of series [35]: Volume of distribution at steady state in C57BL/6 mouse at 3.6 mg/kg, iv by LC-MS/MS analysis. In kind it is ADME, organism-based. Conditions: in vivo, read-out: Vdss. In outline:
as §1

Series [36] is described as follows: Clearance in C57BL/6 mouse at 3.6 mg/kg, iv by LC-MS/MS analysis. Conditions: in vivo. The class given is ADME, organism-based. In outline:
as §1

Series [37] is described as follows: Cmax in C57BL/6 mouse at 18.7 mg/kg, po via gavage by LC-MS/MS analysis. Conditions: in vivo. The arrangement: dose 18.7 mg/kg, route oral. In kind it is ADME, organism-based.
Series [38] in a line: AUC in C57BL/6 mouse at 18.7 mg/kg, po via gavage by LC-MS/MS analysis. Conditions: in vivo. In kind it is ADME, organism-based.
Series [39] is described as follows: Oral bioavailability in C57BL/6 mouse at 18.7 mg/kg via gavage by LC-MS/MS analysis. In kind it is ADME, organism-based. Conditions: in vivo.

As for `Brc1ccc(Nc2ccc(CN3CCC4(CC3)OCCc3sccc34)cc2)cc1`, the MIC90 in series [1] was 0.2 µM (≈ 0.0939 µg/mL). Besides, the CLH in series [2] was determined as 0.9 mL/min/g; in series [3], 1.5 mL/min/g. This molecule showed a half-life in series [4] of 7.3 h. For the same molecule, the Vd in series [5] came to 12 L/kg. In series [6], this molecule came in with a clearance of 19.8 mL/min/kg. The same molecule registered a Cmax in series [7] of 1020 ng/mL. For the same molecule, the AUC in [8] is 17900 ng·h/mL. Besides, in series [9], the bioavailability stood at 84.6%.

As for `c1cc2c(s1)CCOC21CCN(Cc2ccc3c(c2)OCCO3)CC1`, the values for the MIC90 in series [1] and in series [17] were 0.3 µM (≈ 0.107 µg/mL) and 0.6 µM (≈ 0.214 µg/mL), respectively. The MIC80 in [10] is 0.25 µM (≈ 0.0894 µg/mL). Further, in series [11], the CC50 at 48 h is 36 µM. In addition, the CLH in series [2] was > 30 mL/min/g; in series [3] it was 25 mL/min/g. In addition, the half-life in series [12] is 0.7 h. The Vd in series [13] came out at 7.4 L/kg. The molecule also returned a Cmax in [14] of 470 ng/mL. The molecule also showed an AUC in series [15] of 1780 ng·h/mL. The molecule also displayed a F in series [16] of 14.6%. In series [18], this molecule had a kinetic solubility at 1 h of 266 µM (≈ 95.1 µg/mL).

In turn, `FC(F)(F)Oc1ccc(Oc2ccc(N3CCC4(CC3)OCCc3sccc34)cc2)cc1` had an MIC90 in series [1] of 0.06 µM (≈ 0.0277 µg/mL). For the same molecule, the CLH in series [2] is 1.2 mL/min/g; in series [3] it was 0.6 mL/min/g. In [19], this molecule gave a half-life of 3.2 h. In series [20], the Vd came to 10.4 L/kg. Further, the clearance in [21] was 36.3 mL/min/kg. Besides, the Cmax in series [22] stood at 1270 ng/mL. Further, the AUC in [23] amounted to 8740 ng·h/mL. Further, the bioavailability in series [24] worked out at 42.6%. The ED99 in series [25] came out at 11.6 mg/kg. Also, the Activity entry in [26] is on record as “Non-Toxic”; in series [28], 4.2 log10CFU. Half-maximal inhibition in series [27] (IC50) required 11 µM.

In series [1], `CC(C)(C)c1ccc(CN2CCC3(CCCCO3)CC2)cc1` showed an MIC90 of 0.21 µM (≈ 0.0633 µg/mL). Also, the CLH stood at 18.1 mL/min/g in series [2] and 3.2 mL/min/g in series [3]. The figures for the IC50 in series [29] and in [27] were 135 µM and 129 µM, respectively. Further, the Activity in [30] worked out at 12.2%; in series [31] it was 25.4%; in [32], 10 µM; in series [33], 44.4%.

In series [1], `c1ccc(Oc2ccc(CN3CCC4(CC3)OCCc3sccc34)cc2)cc1` yielded an MIC90 of 0.05 µM (≈ 0.0196 µg/mL). In addition, the CLH in series [2] turned out to be 28.8 mL/min/g; in [3], 12 mL/min/g. Besides, the half-life in series [34] is 3.9 h. In addition, the Vd in [35] is 19.4 L/kg. Further, in series [36], the clearance stood at 67.7 mL/min/kg. Moreover, the Cmax in series [37] is 50 ng/mL. The AUC in series [38] was found to be 100 ng·h/mL. The molecule further came in with a bioavailability in series [39] of 1.5%.

(Values after ChEMBL document CHEMBL4257587 (J Med Chem, 2018).)
